Reference: ChEMBL document CHEMBL4190262, “Tuning of β-glucosidase and α-galactosidase inhibition by generation and in situ screening of a library of pyrrolidine-triazole hybrid molecules” (Eur J Med Chem, 2017)
One block for each molecule: values may come before it. The source made the active and inactive calls. The calls are words filed in the database; no cut-off is given here.

Columns and labels:
Prunus dulcis [1] = assay: Inhibition of almond beta-glucosidase at 10 uM using p-nitrophenyl glycopyranoside preincubated for 5 mins followed by substrate addition measured after 20 mins by visible absorption spectroscopic method relative to control
Method in brief: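 Crude click-reaction products screened in situ. Azide (final 15 mM) was reacted with each alkyne using sodium ascorbate/CuSO4 in tBuOH–H2O for 24 h at rt, then diluted with water. Tested at 10 μM per well, assuming quantitative conversion, against almond β-glucosidase at pH 5, 37 °C. p-Nitrophenyl glycoside read-out at 405 nm.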

Aspergillus niger = assay: Inhibition of Aspergillus niger amyloglucosidase at 1 mM using p-nitrophenyl glycopyranoside preincubated for 5 mins followed by substrate addition measured after 20 mins by visible absorption spectroscopic method relative to control
Method in brief: (§1)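 Test compound at 1 mM in well. Mix: 0.01–0.5 units/mL enzyme plus 10 mM p-nitrophenyl glycopyranoside (aqueous solution), buffered to the enzyme's optimal pH. Enzyme and inhibitor preincubated 5 min at rt. Substrate then added and incubated 20 min at 37 °C. Stopped with sodium borate (pH 9.8). p-Nitrophenolate read at 405 nm. Duplicates averaged.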

[2] = molecular target: T1, Beta-galactosidase (Aspergillus oryzae) (UniProt B7VU80); assay: Inhibition of Aspergillus oryzae beta-galactosidase at 1 mM using p-nitrophenyl glycopyranoside preincubated for 5 mins followed by substrate addition measured after 20 mins by visible absorption spectroscopic method relative to control; method in brief: as §1
T1 sequence (whole entry): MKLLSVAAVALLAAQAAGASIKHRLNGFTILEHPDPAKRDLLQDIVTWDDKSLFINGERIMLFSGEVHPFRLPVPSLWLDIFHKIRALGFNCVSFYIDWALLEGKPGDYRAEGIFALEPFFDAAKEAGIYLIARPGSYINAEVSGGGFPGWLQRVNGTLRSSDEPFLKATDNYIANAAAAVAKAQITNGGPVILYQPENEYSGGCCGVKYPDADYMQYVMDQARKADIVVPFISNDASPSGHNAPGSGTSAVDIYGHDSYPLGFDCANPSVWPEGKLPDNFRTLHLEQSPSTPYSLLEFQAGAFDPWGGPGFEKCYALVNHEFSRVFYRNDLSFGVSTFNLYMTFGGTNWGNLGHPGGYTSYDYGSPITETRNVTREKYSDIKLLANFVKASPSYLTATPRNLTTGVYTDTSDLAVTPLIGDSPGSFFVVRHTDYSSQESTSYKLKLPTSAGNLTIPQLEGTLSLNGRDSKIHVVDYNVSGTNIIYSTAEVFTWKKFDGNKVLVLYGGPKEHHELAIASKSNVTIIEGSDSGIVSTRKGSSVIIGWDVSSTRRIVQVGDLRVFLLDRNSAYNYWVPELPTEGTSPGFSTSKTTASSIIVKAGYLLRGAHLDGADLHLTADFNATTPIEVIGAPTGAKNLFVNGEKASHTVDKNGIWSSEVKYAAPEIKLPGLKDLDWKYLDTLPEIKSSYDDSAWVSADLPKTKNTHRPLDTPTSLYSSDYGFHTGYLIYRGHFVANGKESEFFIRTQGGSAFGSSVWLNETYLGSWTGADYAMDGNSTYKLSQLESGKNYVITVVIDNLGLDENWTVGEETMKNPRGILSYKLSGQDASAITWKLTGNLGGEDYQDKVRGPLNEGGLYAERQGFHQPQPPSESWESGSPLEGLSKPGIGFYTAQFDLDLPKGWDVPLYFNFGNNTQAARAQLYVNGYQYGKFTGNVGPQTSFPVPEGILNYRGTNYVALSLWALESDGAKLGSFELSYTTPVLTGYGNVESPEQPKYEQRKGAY

[3] = molecular target: T2, Alpha-mannosidase (Canavalia ensiformis) (UniProt C0HJB3); assay: Inhibition of jack bean alpha-mannosidase at 1 mM using p-nitrophenyl glycopyranoside preincubated for 5 mins followed by substrate addition measured after 20 mins by visible absorption spectroscopic method relative to control; method in brief: as §1
T2 sequence (whole entry): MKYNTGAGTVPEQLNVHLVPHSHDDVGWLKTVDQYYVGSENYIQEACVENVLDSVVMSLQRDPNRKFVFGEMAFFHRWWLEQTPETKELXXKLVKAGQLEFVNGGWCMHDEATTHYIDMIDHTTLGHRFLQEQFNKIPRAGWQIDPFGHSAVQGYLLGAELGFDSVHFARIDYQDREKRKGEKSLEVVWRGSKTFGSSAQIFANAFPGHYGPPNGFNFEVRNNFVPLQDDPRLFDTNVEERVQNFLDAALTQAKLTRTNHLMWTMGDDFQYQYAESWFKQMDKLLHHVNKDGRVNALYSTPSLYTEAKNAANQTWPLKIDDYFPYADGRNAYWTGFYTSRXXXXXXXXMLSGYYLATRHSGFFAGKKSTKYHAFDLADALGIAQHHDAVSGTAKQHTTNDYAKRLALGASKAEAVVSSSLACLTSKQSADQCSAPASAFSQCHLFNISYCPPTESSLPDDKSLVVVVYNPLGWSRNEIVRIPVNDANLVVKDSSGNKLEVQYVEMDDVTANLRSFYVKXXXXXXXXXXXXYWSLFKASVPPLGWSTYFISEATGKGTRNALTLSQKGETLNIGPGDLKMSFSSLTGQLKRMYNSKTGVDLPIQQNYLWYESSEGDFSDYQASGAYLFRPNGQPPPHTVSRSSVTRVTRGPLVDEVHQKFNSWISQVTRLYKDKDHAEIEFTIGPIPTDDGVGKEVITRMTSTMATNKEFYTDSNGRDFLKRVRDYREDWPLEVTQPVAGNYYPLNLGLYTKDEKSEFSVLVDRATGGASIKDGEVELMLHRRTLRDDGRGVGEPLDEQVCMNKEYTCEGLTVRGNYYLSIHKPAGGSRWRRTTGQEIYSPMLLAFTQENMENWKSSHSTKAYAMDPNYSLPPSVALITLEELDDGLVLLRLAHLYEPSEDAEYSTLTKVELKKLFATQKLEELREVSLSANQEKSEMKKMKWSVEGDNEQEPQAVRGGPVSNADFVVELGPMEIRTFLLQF

[4] = molecular target: Alpha-galactosidase (Coffea arabica) (UniProt Q42656); assay: Inhibition of coffee beans alpha-galactosidase at 1 mM using p-nitrophenyl glycopyranoside preincubated for 5 mins followed by substrate addition measured after 20 mins by visible absorption spectroscopic method relative to control; method in brief: as §1
Canavalia ensiformis = assay: Inhibition of jack bean beta-N-acetylglucosaminidase at 1 mM using p-nitrophenyl glycopyranoside preincubated for 5 mins followed by substrate addition measured after 20 mins by visible absorption spectroscopic method relative to control; method in brief: as §1
Cornu aspersum = assay: Inhibition of snail beta-mannosidase at 1 mM using p-nitrophenyl glycopyranoside preincubated for 5 mins followed by substrate addition measured after 20 mins by visible absorption spectroscopic method relative to control; method in brief: as §1
Saccharomyces cerevisiae = assay: Inhibition of yeast alpha glucosidase at 1 mM using p-nitrophenyl glycopyranoside preincubated for 5 mins followed by substrate addition measured after 20 mins by visible absorption spectroscopic method relative to control; method in brief: as §1
Bos taurus = species on record: Bos taurus; assay: Inhibition of bovine kidney alpha-L-fucosidase at 1 mM using p-nitrophenyl glycopyranoside preincubated for 5 mins followed by substrate addition measured after 20 mins by visible absorption spectroscopic method relative to control; method in brief: as §1
[5] = molecular target: Beta-galactosidase (Escherichia coli) (UniProt Q8VNN2); assay: Inhibition of Escherichia coli beta-galactosidase at 1 mM using p-nitrophenyl glycopyranoside preincubated for 5 mins followed by substrate addition measured after 20 mins by visible absorption spectroscopic method relative to control; method in brief: as §1
Oryza sativa = assay: Inhibition of rice alpha-glucosidase at 1 mM using p-nitrophenyl glycopyranoside preincubated for 5 mins followed by substrate addition measured after 20 mins by visible absorption spectroscopic method relative to control; method in brief: as §1
Prunus dulcis [6] = assay: Inhibition of almond beta-glucosidase at 1 mM using p-nitrophenyl glycopyranoside preincubated for 5 mins followed by substrate addition measured after 20 mins by visible absorption spectroscopic method relative to control; method in brief: as §1

Chain of Beta-galactosidase (Escherichia coli) (Q8VNN2 whole entry, looked up): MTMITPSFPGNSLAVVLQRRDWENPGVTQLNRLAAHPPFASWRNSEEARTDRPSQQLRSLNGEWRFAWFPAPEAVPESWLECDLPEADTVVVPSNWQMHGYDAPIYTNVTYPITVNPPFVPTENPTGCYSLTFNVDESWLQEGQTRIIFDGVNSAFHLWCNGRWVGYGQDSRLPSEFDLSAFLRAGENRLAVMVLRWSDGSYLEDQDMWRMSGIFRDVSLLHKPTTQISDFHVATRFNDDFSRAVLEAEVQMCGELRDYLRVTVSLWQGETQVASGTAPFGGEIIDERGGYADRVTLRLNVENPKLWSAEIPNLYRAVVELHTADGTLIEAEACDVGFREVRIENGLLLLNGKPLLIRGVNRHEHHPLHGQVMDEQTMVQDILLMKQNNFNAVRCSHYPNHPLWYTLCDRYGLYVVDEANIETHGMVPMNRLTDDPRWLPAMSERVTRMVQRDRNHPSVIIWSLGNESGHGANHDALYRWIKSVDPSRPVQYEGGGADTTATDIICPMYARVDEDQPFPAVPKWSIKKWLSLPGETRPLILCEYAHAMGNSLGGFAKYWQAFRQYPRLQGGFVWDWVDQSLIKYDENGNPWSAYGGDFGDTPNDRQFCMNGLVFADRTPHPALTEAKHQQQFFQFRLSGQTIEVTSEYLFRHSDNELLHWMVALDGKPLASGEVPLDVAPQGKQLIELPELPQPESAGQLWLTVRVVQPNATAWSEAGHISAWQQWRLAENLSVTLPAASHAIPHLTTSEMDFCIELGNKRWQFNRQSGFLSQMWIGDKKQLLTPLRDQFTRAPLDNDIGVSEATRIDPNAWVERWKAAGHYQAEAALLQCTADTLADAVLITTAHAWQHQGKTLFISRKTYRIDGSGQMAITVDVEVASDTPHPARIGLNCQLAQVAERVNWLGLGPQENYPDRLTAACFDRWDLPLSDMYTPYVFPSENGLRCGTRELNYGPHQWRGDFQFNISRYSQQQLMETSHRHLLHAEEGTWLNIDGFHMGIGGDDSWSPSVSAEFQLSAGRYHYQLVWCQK
Chain of Alpha-galactosidase (Coffea arabica) (Q42656 16-378 limits assumed): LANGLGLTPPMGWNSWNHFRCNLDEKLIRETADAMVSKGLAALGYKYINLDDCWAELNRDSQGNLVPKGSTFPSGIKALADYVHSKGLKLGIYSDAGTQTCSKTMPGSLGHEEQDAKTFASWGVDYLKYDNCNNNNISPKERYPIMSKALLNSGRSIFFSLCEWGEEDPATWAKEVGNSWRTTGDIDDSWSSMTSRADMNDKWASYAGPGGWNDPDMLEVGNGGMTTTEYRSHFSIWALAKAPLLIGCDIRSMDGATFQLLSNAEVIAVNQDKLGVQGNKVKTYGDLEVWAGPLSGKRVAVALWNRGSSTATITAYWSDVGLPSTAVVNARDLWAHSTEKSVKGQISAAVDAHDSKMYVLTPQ

inhibition (Aspergillus niger): inactive
inhibition [2]: inactive
inhibition [3]: 60%
inhibition [4]: inactive
inhibition (Canavalia ensiformis): inactive
inhibition (Cornu aspersum): inactive
inhibition (Saccharomyces cerevisiae): inactive
inhibition (Bos taurus): inactive
inhibition [5]: inactive
inhibition (Oryza sativa): inactive
inhibition (Prunus dulcis [6]): 49%
Compound: O[C@H]1[C@@H](O)CN[C@@H]1Cn1cc(-c2ccccc2)nn1

inhibition (Prunus dulcis [1]): inactive
Compound: Cc1oc(CO)cc1C(=O)NCc1cn(C[C@@H]2NC[C@@H](O)[C@H]2O)nn1

inhibition (Prunus dulcis [1]): inactive
Compound: OCc1cn(C[C@@H]2NC[C@@H](O)[C@H]2O)nn1

inhibition (Prunus dulcis [1]): inactive
Compound: O[C@@H]1[C@H](O)CN[C@H]1Cn1cc(C2(O)CCCCC2)nn1

inhibition (Prunus dulcis [1]): inactive
Compound: OCCOCc1cn(C[C@@H]2NC[C@@H](O)[C@H]2O)nn1

inhibition (Prunus dulcis [1]): inactive
Compound: COc1ccc(-c2cn(C[C@@H]3NC[C@@H](O)[C@H]3O)nn2)cc1

inhibition (Prunus dulcis [1]): inactive
Compound: CN(Cc1ccccc1)Cc1cn(C[C@@H]2NC[C@@H](O)[C@H]2O)nn1

Second part, the molecule before the results:

Compound: O[C@@H]1[C@H](O)CN[C@H]1Cn1cc(CC2CCCCC2)nn1
inhibition (Prunus dulcis [1]): inactive

Compound: OCc1ccc(-c2cn(C[C@@H]3NC[C@@H](O)[C@H]3O)nn2)cc1
inhibition (Prunus dulcis [1]): inactive

Compound: OCCCc1cn(C[C@@H]2NC[C@@H](O)[C@H]2O)nn1
inhibition (Prunus dulcis [1]): inactive

Compound: NCc1cn(C[C@@H]2NC[C@@H](O)[C@H]2O)nn1
inhibition (Prunus dulcis [1]): inactive

Compound: OCCOCCOCCOCCOCCOCCOCc1cn(C[C@@H]2NC[C@@H](O)[C@H]2O)nn1
inhibition (Prunus dulcis [1]): inactive

Compound: O[C@@H]1[C@H](O)CN[C@H]1CNC(=S)Nc1ccccc1
inhibition (Aspergillus niger): 18%
inhibition [2]: inactive
inhibition [3]: inactive
inhibition [4]: 16%
inhibition (Canavalia ensiformis): inactive
inhibition (Cornu aspersum): 45%
inhibition (Saccharomyces cerevisiae): inactive
inhibition (Bos taurus): inactive
inhibition [5]: inactive
inhibition (Oryza sativa): inactive
inhibition (Prunus dulcis [6]): 74%

Compound: [N-]=[N+]=NC[C@@H]1NC[C@@H](O)[C@H]1O
inhibition (Aspergillus niger): inactive
inhibition [2]: inactive
inhibition [3]: 71%
inhibition [4]: 44%
inhibition (Canavalia ensiformis): inactive
inhibition (Prunus dulcis [1]): inactive
inhibition (Cornu aspersum): inactive
inhibition (Saccharomyces cerevisiae): inactive
inhibition (Bos taurus): 33%
inhibition [5]: inactive
inhibition (Oryza sativa): inactive
inhibition (Prunus dulcis [6]): inactive

Compound: O[C@@H]1[C@H](O)CN[C@H]1Cn1cc(COc2ccccc2)nn1
inhibition (Prunus dulcis [1]): inactive

Compound: O=C(NC[C@@H]1NC[C@@H](O)[C@H]1O)c1ccccc1
inhibition (Aspergillus niger): inactive
inhibition [2]: inactive
inhibition [3]: 71%
inhibition [4]: inactive
inhibition (Canavalia ensiformis): 17%
inhibition (Cornu aspersum): inactive
inhibition (Saccharomyces cerevisiae): inactive
inhibition (Bos taurus): 15%
inhibition [5]: inactive
inhibition (Oryza sativa): inactive
inhibition (Prunus dulcis [6]): 79%

Compound: Cc1ccc(S(=O)(=O)OCCOCCOCCOCCOCCOCCOCc2cn(C[C@@H]3NC[C@@H](O)[C@H]3O)nn2)cc1
inhibition (Prunus dulcis [1]): inactive

Compound: O[C@@H]1[C@H](O)CN[C@H]1c1cn(Cc2ccccc2)nn1
inhibition (Aspergillus niger): inactive
inhibition [2]: inactive
inhibition [3]: inactive
inhibition [4]: inactive
inhibition (Canavalia ensiformis): inactive
inhibition (Cornu aspersum): inactive
inhibition (Saccharomyces cerevisiae): inactive
inhibition (Bos taurus): 71%
inhibition [5]: inactive
inhibition (Oryza sativa): inactive
inhibition (Prunus dulcis [6]): inactive

Compound: COC(=O)c1cn(C[C@@H]2NC[C@@H](O)[C@H]2O)nn1
inhibition (Prunus dulcis [1]): inactive

Compound: O[C@@H]1[C@@H](c2cn(Cc3ccccc3)nn2)NC[C@@H]1O
inhibition (Aspergillus niger): inactive
inhibition [2]: inactive
inhibition [3]: 30%
inhibition [4]: inactive
inhibition (Canavalia ensiformis): inactive
inhibition (Cornu aspersum): inactive
inhibition (Saccharomyces cerevisiae): inactive
inhibition (Bos taurus): 21%
inhibition [5]: inactive
inhibition (Oryza sativa): inactive
inhibition (Prunus dulcis [6]): inactive

Compound: O=C(NCc1cn(C[C@@H]2NC[C@@H](O)[C@H]2O)nn1)c1ccccc1
inhibition (Prunus dulcis [1]): inactive

Compound: O=C(O)CCCc1cn(C[C@@H]2NC[C@@H](O)[C@H]2O)nn1
inhibition (Prunus dulcis [1]): inactive

Compound: COc1ccc2cc(-c3cn(C[C@@H]4NC[C@@H](O)[C@H]4O)nn3)ccc2c1
inhibition (Prunus dulcis [1]): inactive
